According to ChEMBL document CHEMBL5360562 (Eur J Med Chem, 2023):
≈ marks a conversion by molar mass, not a printed value.

What was measured:
[1] = Therapeutic index, ratio of IC50 for antiproliferative against human HepG2 cells assessed as reduction in cell viability to MIC for potentiation of Clarithromycin antibacterial activity against Acinetobacter baumannii […] assessed as clarithromycin MIC; assay type: toxicity, cell-based; conditions: read-out: TI
Acinetobacter baumannii [2] = test: Potentiation of Clarithromycin antibacterial activity against Acinetobacter baumannii AB5075 assessed as clarithromycin MIC at 7.5 uM incubated for 16 hrs by broth microdilution method; assay type: functional
Acinetobacter baumannii [3] = test: Potentiation of Clarithromycin antibacterial activity against Acinetobacter baumannii AB5075 assessed as clarithromycin MIC at 5 uM incubated for 16 hrs by broth microdilution method; assay type: functional
Acinetobacter baumannii [4] = test: Potentiation of Clarithromycin antibacterial activity against Acinetobacter baumannii AB5075 assessed as fold reduction in clarithromycin MIC at 7.5 uM incubated for 16 hrs by broth microdilution method; assay type: functional
Summary of the method: (§1)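 Checkerboard-style potentiation by broth microdilution. 6 h day cultures in CAMHB diluted to 5×10^5 CFU/mL. Adjuvant added from 10 mM DMSO stock at fixed concentration throughout. […] Controls: antibiotic alone, adjuvant alone, media only. Incubated stationary at 37 °C for 16 h. MIC is lowest concentration with no visible growth; fold reduction taken against the antibiotic-alone lane.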

Acinetobacter baumannii [5] = test: Potentiation of Clarithromycin antibacterial activity against Acinetobacter baumannii AB5075 assessed as clarithromycin MIC at 30 uM incubated for 16 hrs by broth microdilution method; assay type: functional
Acinetobacter baumannii [6] = test: Potentiation of Clarithromycin antibacterial activity against Acinetobacter baumannii AB5075 assessed as fold reduction in clarithromycin MIC at 30 uM incubated for 16 hrs by broth microdilution method; assay type: functional; summary of the method: as §1
Acinetobacter baumannii [7] = test: Antibacterial activity against Acinetobacter baumannii AB5075 assessed as reduction in bacterial growth incubated for 16 hrs by broth microdilution method; assay type: functional
[8] = Metabolic stability in human liver microsomes assessed as parent compound remaining in presence of NADPH measured at 1 hr by UV-UPLC analysis; assay type: ADME, Microsome
Acinetobacter baumannii [9] = test: Potentiation of Clarithromycin antibacterial activity against Acinetobacter baumannii AB5075 assessed as fold reduction in clarithromycin MIC at 5 uM incubated for 16 hrs by broth microdilution method; assay type: functional; summary of the method: as §1
[10] = Stability of compound in human plasma assessed as parent compound remaining measured at 4 hrs; assay type: ADME, cell-free
Summary of the method: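 Compound at 20 μM final in human plasma (from 10 mM DMSO stock), 37 °C; aliquots at 0, 30, 60, 120, 240 min quenched in internal standard in 1:1 ACN/MeOH, centrifuged, supernatant analysed by UPLC-MRM. Peak-area ratio to internal standard expressed as % parent remaining relative to 0 min; half-life calculated.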

[11] = Antiproliferative against human HepG2 cells assessed as reduction in cell viability incubated for 24 hrs by XTT assay; assay type: toxicity, cell-based
Acinetobacter baumannii [12] = test: Potentiation of Clarithromycin antibacterial activity against Acinetobacter baumannii AB5075 assessed as clarithromycin MIC at 2.5 uM incubated for 16 hrs by broth microdilution method; assay type: functional
Acinetobacter baumannii [13] = test: Potentiation of Clarithromycin antibacterial activity against Acinetobacter baumannii AB5075 assessed as reduction in clarithromycin MIC at 20 uM incubated for 16 hrs by broth microdilution method; assay type: functional; conditions: for MIC: Acinetobacter baumannii, AB5075
Acinetobacter baumannii [14] = test: Potentiation of Clarithromycin antibacterial activity against Acinetobacter baumannii AB5075 assessed as fold reduction in clarithromycin MIC at 10 uM incubated for 16 hrs by broth microdilution method; assay type: functional; summary of the method: as §1
Acinetobacter baumannii [15] = test: Potentiation of Clarithromycin antibacterial activity against Acinetobacter baumannii AB5075 assessed as clarithromycin MIC at 10 uM incubated for 16 hrs by broth microdilution method; assay type: functional
Acinetobacter baumannii [16] = test: Potentiation of rifampicin antibacterial activity against Acinetobacter baumannii AB5075 assessed as rifampicin MIC at 10 uM incubated for 16 hrs by broth microdilution method; assay type: functional
Acinetobacter baumannii [17] = test: Potentiation of Azithromycin antibacterial activity against Acinetobacter baumannii AB5075 assessed as azithromycin MIC at 30 uM incubated for 16 hrs by broth microdilution method; assay type: functional
Acinetobacter baumannii [18] = test: Potentiation of Azithromycin antibacterial activity against Acinetobacter baumannii AB5075 assessed as azithromycin MIC at 10 uM incubated for 16 hrs by broth microdilution method; assay type: functional
Acinetobacter baumannii [19] = test: Potentiation of erythromycin antibacterial activity against Acinetobacter baumannii AB5075 assessed as erythromycin MIC at 10 uM incubated for 16 hrs by broth microdilution method; assay type: functional
Acinetobacter baumannii [20] = test: Potentiation of erythromycin antibacterial activity against Acinetobacter baumannii AB5075 assessed as erythromycin MIC at 20 uM incubated for 16 hrs by broth microdilution method; assay type: functional
Acinetobacter baumannii [21] = test: Potentiation of rifampicin antibacterial activity against Acinetobacter baumannii AB5075 assessed as rifampicin MIC at 7.5 uM incubated for 16 hrs by broth microdilution method; assay type: functional
Summary of the method: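 A. baumannii AB5075 6 h day cultures in CAMHB subcultured to 5×10^5 CFU/mL; adjuvant added from 10 mM DMSO stock at fixed concentration, then rifampicin (DMSO) twofold serially diluted in adjuvant-containing broth. Antibiotic-alone and adjuvant-alone control lanes.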

Acinetobacter baumannii [22] = test: Potentiation of rifampicin antibacterial activity against Acinetobacter baumannii AB5075 assessed as rifampicin MIC at 30 uM incubated for 16 hrs by broth microdilution method; assay type: functional
Acinetobacter baumannii [23] = test: Potentiation of Azithromycin antibacterial activity against Acinetobacter baumannii AB5075 assessed as azithromycin MIC at 20 uM incubated for 16 hrs by broth microdilution method; assay type: functional
Acinetobacter baumannii [24] = test: Potentiation of erythromycin antibacterial activity against Acinetobacter baumannii AB5075 assessed as erythromycin MIC at 30 uM incubated for 16 hrs by broth microdilution method; assay type: functional
Acinetobacter baumannii [25] = test: Potentiation of rifampicin antibacterial activity against Acinetobacter baumannii AB5075 assessed as rifampicin MIC at 20 uM incubated for 16 hrs by broth microdilution method; assay type: functional

Structure (SMILES) | MIC (Acinetobacter baumannii [2]) [µg/mL] | MIC (Acinetobacter baumannii [3]) [µg/mL] | fold change (FC) (Acinetobacter baumannii [4]) | MIC (Acinetobacter baumannii [5]) [µg/mL] | fold change (FC) (Acinetobacter baumannii [6]) | MIC (Acinetobacter baumannii [7]) [µM] | fold change (FC) (Acinetobacter baumannii [9]) | fold change (FC) (Acinetobacter baumannii [13]) | MIC (Acinetobacter baumannii [13]) [µg/mL] | fold change (FC) (Acinetobacter baumannii [14]) | MIC (Acinetobacter baumannii [15]) [µg/mL] | also measured
Nc1nc(-c2ccc(NC(=O)c3ccc(Cl)c(Cl)c3)cc2F)c[nH]1 | 1 | 8 | 32 | 0.5 | 64 | > 200 | 4 |  |  |  |  | selectivity ratio [1]: 2.3; Stability [8]: 57%; Stability [10]: > 95%; IC50 at 24 h [11]: 6.8 µg/mL (≈ 18.6 µM)
Cl.Cl.Nc1nc(-c2cc(F)cc(NC(=O)Nc3ccc(-c4c[nH]c(N)n4)c(F)c3)c2)c[nH]1 | 0.25 | 1 | 128 | ≤ 0.062 | >=512 | > 200 |  | 256 | 0.125 |  |  | MIC (Acinetobacter baumannii [12]): 32 µg/mL
Cl.Cl.Nc1nc(-c2ccc(F)c(NC(=O)Nc3cc(-c4c[nH]c(N)n4)ccc3F)c2)c[nH]1 |  |  |  | 32 | 1 | > 200 |  |  |  |  |  | 
Cl.Cl.Nc1nc(-c2ccc(F)c(NC(=O)Nc3ccc(-c4c[nH]c(N)n4)c(F)c3)c2)c[nH]1 |  |  |  | 8 | 4 | > 200 |  |  |  |  |  | 
Cl.Cl.Nc1nc(-c2cccc(NC(=O)Nc3cc(F)cc(-c4c[nH]c(N)n4)c3)c2)c[nH]1 | 1 | 16 | 32 | ≤ 0.062 | >=512 | > 200 | 2 | >=512 | ≤ 0.062 | 64 | 0.5 | 
COc1cc(-c2c[nH]c(N)n2)ccc1NC(=O)Nc1ccc(-c2c[nH]c(N)n2)cc1OC.Cl.Cl |  |  |  | 8 | 4 | 200 |  |  |  |  |  | 
Cl.Cl.Nc1nc(-c2ccc(NC(=O)Nc3ccc(-c4c[nH]c(N)n4)c(F)c3)cc2)c[nH]1 | 2 |  | 16 | ≤ 0.062 | >=512 | > 200 |  | 64 | 0.5 | 32 | 1 | 
Nc1nc(-c2cccc(NC(=O)Nc3cccc(-c4c[nH]c(N)n4)c3)c2)c[nH]1 | 1 | 4 | 32 | ≤ 0.062 | >=512 | 200 (≈ 74.9 µg/mL) | 8 |  |  | 64 | 0.5 | selectivity ratio [1]: 113; MIC (Acinetobacter baumannii [16]): 0.125 µg/mL; MIC (Acinetobacter baumannii [17]): 0.5 µg/mL; MIC (Acinetobacter baumannii [18]): 4 µg/mL; MIC (Acinetobacter baumannii [19]): 4 µg/mL; Stability [8]: 93%; MIC (Acinetobacter baumannii [20]): 0.5 µg/mL; MIC (Acinetobacter baumannii [21]): 1 µg/mL; MIC (Acinetobacter baumannii [22]): 0.003 µg/mL; MIC (Acinetobacter baumannii [23]): 0.5 µg/mL; Stability [10]: 88%; IC50 at 24 h [11]: 380 µg/mL (≈ 1010 µM); MIC (Acinetobacter baumannii [24]): 0.25 µg/mL; MIC (Acinetobacter baumannii [25]): 0.015 µg/mL
